Measured values reported in ChEMBL document CHEMBL2429859, “Inhibiting aberrant signal transducer and activator of transcription protein activation with tetrapodal, small molecule Src homology 2 domain binders: promising agents against multiple myeloma” (J Med Chem, 2013).

These compounds were tested against Signal transducer and activator of transcription 3 (Homo sapiens, UniProt P40763) (assay: Competitive binding affinity to Stat3 SH2 domain (unknown origin) using 5-FAM-GpYLPQTV-NH2 as probe assessed as phosphopetide complex formation after 30 mins by fluorescence polarization assay). Conditions: not given.
Sequence of Signal transducer and activator of transcription 3 (P40763 whole entry, the tested form may be a part): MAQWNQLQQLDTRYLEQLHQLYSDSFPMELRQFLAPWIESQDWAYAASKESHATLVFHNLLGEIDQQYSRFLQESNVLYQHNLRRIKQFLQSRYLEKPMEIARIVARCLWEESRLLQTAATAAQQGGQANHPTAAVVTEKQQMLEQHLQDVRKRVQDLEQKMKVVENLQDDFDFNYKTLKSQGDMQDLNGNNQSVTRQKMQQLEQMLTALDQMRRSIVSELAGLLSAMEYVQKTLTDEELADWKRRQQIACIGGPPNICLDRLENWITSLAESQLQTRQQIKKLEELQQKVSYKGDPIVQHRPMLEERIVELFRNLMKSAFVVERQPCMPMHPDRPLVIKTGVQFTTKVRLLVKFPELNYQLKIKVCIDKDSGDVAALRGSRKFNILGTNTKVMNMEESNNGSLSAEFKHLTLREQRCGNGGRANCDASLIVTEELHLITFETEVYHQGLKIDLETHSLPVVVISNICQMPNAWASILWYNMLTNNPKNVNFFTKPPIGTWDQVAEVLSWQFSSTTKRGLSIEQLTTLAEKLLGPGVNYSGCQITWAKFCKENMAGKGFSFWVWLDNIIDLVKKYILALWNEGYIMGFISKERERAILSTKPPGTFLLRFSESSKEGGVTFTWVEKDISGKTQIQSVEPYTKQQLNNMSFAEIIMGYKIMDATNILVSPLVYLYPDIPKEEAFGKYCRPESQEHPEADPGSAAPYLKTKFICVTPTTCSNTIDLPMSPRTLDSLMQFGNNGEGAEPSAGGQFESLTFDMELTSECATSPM
Method in brief: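 Fluorescence polarization. Recombinant STAT protein was incubated with the 5-FAM-GpYLPQTV-NH2 peptide probe and inhibitor for 30 min. Polarized fluorescence was plotted against inhibitor concentration, and IC50 was obtained by fitting a dose-response curve.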
`Cc1ccc(S(=O)(=O)N(CC(=O)N(Cc2ccc(C3CCCCC3)cc2)c2ccc(C(=O)O)c(O)c2)Cc2ccccc2N)cc1` was tested, and the IC50 was 24 µM. With `CCCN(CC(=O)N(Cc1ccc(C2CCCCC2)cc1)c1ccc(C(=O)O)c(O)c1)S(=O)(=O)c1ccc(C)cc1` the IC50 was 17.8 µM. `Cc1ccc(S(=O)(=O)N(CC(=O)N(Cc2ccc(C3CCCCC3)cc2)c2ccc(C(=O)O)c(O)c2)Cc2c(F)c(F)cc(F)c2F)cc1` was tested, and the IC50 was 22.8 µM. `N#Cc1ccccc1CN(CC(=O)N(Cc1ccc(C2CCCCC2)cc1)c1ccc(C(=O)O)c(O)c1)S(=O)(=O)c1c(F)c(F)c(F)c(F)c1F` gave an IC50 of 11.4 µM. For `O=C(O)c1ccc(N(Cc2ccc(C3CCCCC3)cc2)C(=O)CN(Cc2ccccc2)S(=O)(=O)c2c(F)c(F)c(F)c(F)c2F)cc1O`, the IC50 was 14.4 µM. In the case of `Cc1ccc(S(=O)(=O)N(CC(=O)N(Cc2ccc(C3CCCCC3)cc2)c2ccc(C(=O)O)c(O)c2)Cc2ccc3ccccc3c2)cc1`, the IC50 is reported as 5 µM. `Cc1ccc(S(=O)(=O)N(CC(=O)N(Cc2ccc(C3CCCCC3)cc2)c2ccc(C(=O)O)c(O)c2)Cc2ccccc2OC(F)(F)F)cc1` was tested, and the IC50 was 7.2 µM. For `Cc1ccc(S(=O)(=O)N(CC(N)=O)CC(=O)N(Cc2ccc(C3CCCCC3)cc2)c2ccc(C(=O)O)c(O)c2)cc1`, the IC50 was over 50 µM. With `Cc1ccc(S(=O)(=O)N(CC(=O)N(Cc2ccc(C3CCCCC3)cc2)c2ccc(C(=O)O)c(O)c2)Cc2cc(F)c(F)c(F)c2F)cc1` the IC50 was 22.2 µM. `Cc1ccc(S(=O)(=O)N(CC(=O)N(Cc2ccc(C3CCCCC3)cc2)c2ccc(C(=O)O)c(O)c2)Cc2ccccc2C#N)cc1` showed an IC50 of 22.6 µM. With `CCCN(CC(=O)N(Cc1ccc(C2CCCCC2)cc1)c1ccc(C(=O)O)c(O)c1)S(=O)(=O)c1c(F)c(F)c(F)c(F)c1F` the IC50 was 20.6 µM. Compound `N#Cc1ccc(CN(CC(=O)N(Cc2ccc(C3CCCCC3)cc2)c2ccc(C(=O)O)c(O)c2)S(=O)(=O)c2c(F)c(F)c(F)c(F)c2F)cc1` has an IC50 of 9.4 µM. `Cc1ccc(S(=O)(=O)N(CC(=O)N(Cc2ccc(C3CCCCC3)cc2)c2ccc(C(=O)O)c(O)c2)Cc2ccccc2F)cc1` was tested, and the IC50 was 10.6 µM. With `C=CCN(CC(=O)N(Cc1ccc(C2CCCCC2)cc1)c1ccc(C(=O)O)c(O)c1)S(=O)(=O)c1ccc(C)cc1` the IC50 was over 50 µM. `Cc1ccc(S(=O)(=O)N(CC(=O)N(Cc2ccc(C3CCCCC3)cc2)c2ccc(C(=O)O)c(O)c2)Cc2ccc(N)cc2)cc1` was tested, and the IC50 was 20.8 µM. For `Cc1ccc(S(=O)(=O)N(CC(=O)N(Cc2ccc(C3CCCCC3)cc2)c2ccc(C(=O)O)c(O)c2)Cc2ccc(C#N)cc2)cc1`, the IC50 was 8.6 µM. `COC(=O)c1cccc(CN(CC(=O)N(Cc2ccc(C3CCCCC3)cc2)c2ccc(C(=O)O)c(O)c2)S(=O)(=O)c2ccc(C)cc2)c1` gave an IC50 of 18.4 µM. For `Cc1ccc(S(=O)(=O)N(CC(=O)N(Cc2ccc(C3CCCCC3)cc2)c2ccc(C(=O)O)c(O)c2)Cc2c(F)cc(F)c(F)c2F)cc1`, the IC50 was 15.4 µM. `Cc1ccc(S(=O)(=O)N(CC(=O)N(Cc2ccc(C3CCCCC3)cc2)c2ccc(C(=O)O)c(O)c2)Cc2ccc(F)cc2C(F)(F)F)cc1` was tested, and the IC50 was 11 µM. With `Cc1ccc(S(=O)(=O)N(CC(=O)N(Cc2ccc(C3CCCCC3)cc2)c2ccc(C(=O)O)c(O)c2)Cc2ccc(SC(F)(F)F)cc2)cc1` the IC50 was 9.6 µM. Compound `Cc1ccc(S(=O)(=O)N(CC(=O)N(Cc2ccc(C3CCCCC3)cc2)c2ccc(C(=O)O)c(O)c2)Cc2cccc(C)c2)cc1` has an IC50 of 5.2 µM. With `COC(=O)c1ccccc1CN(CC(=O)N(Cc1ccc(C2CCCCC2)cc1)c1ccc(C(=O)O)c(O)c1)S(=O)(=O)c1c(F)c(F)c(F)c(F)c1F` the IC50 was 17.4 µM. `O=C(O)c1ccc(N(Cc2ccc(C3CCCCC3)cc2)C(=O)CN(Cc2ccccc2Cl)S(=O)(=O)c2c(F)c(F)c(F)c(F)c2F)cc1O` gave an IC50 of 11 µM. Work on `Cc1ccc(S(=O)(=O)N(CC(=O)N(Cc2ccc(C3CCCCC3)cc2)c2ccc(C(=O)O)c(O)c2)Cc2ccc(F)cc2)cc1` yielded an IC50 of 7.6 µM. Work on `Cc1ccc(CN(CC(=O)N(Cc2ccc(C3CCCCC3)cc2)c2ccc(C(=O)O)c(O)c2)S(=O)(=O)c2c(F)c(F)c(F)c(F)c2F)cc1` yielded an IC50 of 14.4 µM. For `Cc1ccc(S(=O)(=O)N(CC(=O)N(Cc2ccc(C3CCCCC3)cc2)c2ccc(C(=O)O)c(O)c2)Cc2ccccc2[N+](=O)[O-])cc1`, the IC50 was 10 µM. `O=C(O)c1ccc(N(Cc2ccc(C3CCCCC3)cc2)C(=O)CN(Cc2ccc3ccccc3c2)S(=O)(=O)c2c(F)c(F)c(F)c(F)c2F)cc1O` showed an IC50 of 21.8 µM. For `Cc1ccc(S(=O)(=O)N(CC(=O)N(Cc2ccc(C3CCCCC3)cc2)c2ccc(C(=O)O)c(O)c2)Cc2cccc(N)c2)cc1`, the IC50 was 12.4 µM. `O=C(O)c1ccc(N(Cc2ccc(C3CCCCC3)cc2)C(=O)CN(Cc2ccccc2OC(F)(F)F)S(=O)(=O)c2c(F)c(F)c(F)c(F)c2F)cc1O` gave an IC50 of 10.2 µM. In the case of `O=C(O)c1ccc(N(Cc2ccc(C3CCCCC3)cc2)C(=O)CN(Cc2ccc(F)cc2)S(=O)(=O)c2c(F)c(F)c(F)c(F)c2F)cc1O`, the IC50 is reported as 17.6 µM. `Cc1ccc(S(=O)(=O)N(CC(=O)N(Cc2ccc(C3CCCCC3)cc2)c2ccc(C(=O)O)c(O)c2)Cc2ccc(Cl)cc2)cc1` showed an IC50 of 6.2 µM. With `Cc1ccc(S(=O)(=O)N(CC(=O)N(Cc2ccc(C3CCCCC3)cc2)c2ccc(C(=O)O)c(O)c2)Cc2cccc([N+](=O)[O-])c2)cc1` the IC50 was 5 µM. Compound `O=C(O)c1ccc(N(Cc2ccc(C3CCCCC3)cc2)C(=O)CNS(=O)(=O)c2c(F)c(F)c(F)c(F)c2F)cc1O` has an IC50 of 32.4 µM. In the case of `O=C(O)c1ccc(N(Cc2ccc(C3CCCCC3)cc2)C(=O)CN(Cc2c(F)cc(F)c(F)c2F)S(=O)(=O)c2c(F)c(F)c(F)c(F)c2F)cc1O`, the IC50 is reported as 17.6 µM. `CCOC(=O)c1ccc(CN(CC(=O)N(Cc2ccc(C3CCCCC3)cc2)c2ccc(C(=O)O)c(O)c2)S(=O)(=O)c2ccc(C)cc2)cc1` gave an IC50 of 7.6 µM. `CC(C)(C)OC(=O)N(CC(=O)N(Cc1ccc(C2CCCCC2)cc1)c1ccc(C(=O)O)c(O)c1)S(=O)(=O)c1c(F)c(F)c(F)c(F)c1F` gave an IC50 of 27.4 µM. Compound `Cc1ccc(S(=O)(=O)N(CC(=O)N(Cc2ccc(C3CCCCC3)cc2)c2ccc(C(=O)O)c(O)c2)Cc2ccccn2)cc1` has an IC50 of 45.2 µM. In the case of `O=C(O)c1ccc(N(Cc2ccc(C3CCCCC3)cc2)C(=O)CN(Cc2c(F)c(F)cc(F)c2F)S(=O)(=O)c2c(F)c(F)c(F)c(F)c2F)cc1O`, the IC50 is reported as 16.6 µM. Work on `O=C(O)c1ccc(N(Cc2ccc(C3CCCCC3)cc2)C(=O)CN(Cc2cccc(Cl)c2)S(=O)(=O)c2c(F)c(F)c(F)c(F)c2F)cc1O` yielded an IC50 of 18.2 µM. `O=C(O)c1ccc(N(Cc2ccc(C3CCCCC3)cc2)C(=O)CN(Cc2cccc(OC(F)(F)F)c2)S(=O)(=O)c2c(F)c(F)c(F)c(F)c2F)cc1O` gave an IC50 of 17.8 µM. Compound `Cc1ccc(S(=O)(=O)N(CC(=O)N(Cc2ccc(C3CCCCC3)cc2)c2ccc(C(=O)O)c(O)c2)Cc2cccc(OC(F)(F)F)c2)cc1` has an IC50 of 8 µM. Work on `Cc1ccc(S(=O)(=O)N(CC(=O)N(Cc2ccc(C3CCCCC3)cc2)c2ccc(C(=O)O)c(O)c2)Cc2cccnc2)cc1` yielded an IC50 of over 50 µM. Work on `Cc1cccc(CN(CC(=O)N(Cc2ccc(C3CCCCC3)cc2)c2ccc(C(=O)O)c(O)c2)S(=O)(=O)c2c(F)c(F)c(F)c(F)c2F)c1` yielded an IC50 of 14.6 µM. For `Cc1ccc(S(=O)(=O)N(CC(=O)N(Cc2ccc(C3CCCCC3)cc2)c2ccc(C(=O)O)c(O)c2)CC(C)C)cc1`, the IC50 was 17 µM. With `O=C(O)c1ccc(N(Cc2ccc(C3CCCCC3)cc2)C(=O)CN(Cc2cccc(F)c2)S(=O)(=O)c2c(F)c(F)c(F)c(F)c2F)cc1O` the IC50 was 17.8 µM. `Cc1ccc(S(=O)(=O)N(CC(=O)N(Cc2ccc(C3CCCCC3)cc2)c2ccc(C(=O)O)c(O)c2)Cc2cccc(Cl)c2)cc1` showed an IC50 of 6 µM. `O=C(O)c1ccc(N(Cc2ccc(C3CCCCC3)cc2)C(=O)CN(Cc2ccc(OC(F)(F)F)cc2)S(=O)(=O)c2c(F)c(F)c(F)c(F)c2F)cc1O` was tested, and the IC50 was 21.6 µM. `COC(=O)c1ccc(CN(CC(=O)N(Cc2ccc(C3CCCCC3)cc2)c2ccc(C(=O)O)c(O)c2)S(=O)(=O)c2ccc(C)cc2)cc1` showed an IC50 of 11.6 µM. Compound `O=C(O)c1ccc(N(Cc2ccc(C3CCCCC3)cc2)C(=O)CN(Cc2ccc(Cl)cc2)S(=O)(=O)c2c(F)c(F)c(F)c(F)c2F)cc1O` has an IC50 of 13.8 µM. `Cc1ccc(S(=O)(=O)N(CC(=O)N(Cc2ccc(C3CCCCC3)cc2)c2ccc(C(=O)O)c(O)c2)Cc2ccccc2)cc1` showed an IC50 of 14.4 µM. For `Cc1ccc(S(=O)(=O)N(CC(=O)N(Cc2ccc(C3CCCCC3)cc2)c2ccc(C(=O)O)c(O)c2)Cc2ccc([N+](=O)[O-])cc2)cc1`, the IC50 was 11 µM. For `N#Cc1cccc(CN(CC(=O)N(Cc2ccc(C3CCCCC3)cc2)c2ccc(C(=O)O)c(O)c2)S(=O)(=O)c2c(F)c(F)c(F)c(F)c2F)c1`, the IC50 was 19.8 µM. For `O=C(O)c1ccc(N(Cc2ccc(C3CCCCC3)cc2)C(=O)CN(Cc2cc(F)c(F)c(F)c2F)S(=O)(=O)c2c(F)c(F)c(F)c(F)c2F)cc1O`, the IC50 was 12.4 µM. `Cc1ccc(S(=O)(=O)N(CC(=O)N(Cc2ccc(C3CCCCC3)cc2)c2ccc(C(=O)O)c(O)c2)Cc2ccncc2)cc1` gave an IC50 of 46.6 µM. `O=C(O)c1ccc(N(Cc2ccc(C3CCCCC3)cc2)C(=O)CN(Cc2ccccc2F)S(=O)(=O)c2c(F)c(F)c(F)c(F)c2F)cc1O` showed an IC50 of 28 µM. `Cc1ccc(S(=O)(=O)N(CC(=O)N(Cc2ccc(C3CCCCC3)cc2)c2ccc(C(=O)O)c(O)c2)Cc2ccccc2Cl)cc1` gave an IC50 of 15.8 µM. `Cc1ccc(S(=O)(=O)N(CC(=O)N(Cc2ccc(C3CCCCC3)cc2)c2ccc(C(=O)O)c(O)c2)Cc2cccc(C#N)c2)cc1` was tested, and the IC50 was 12.4 µM. In the case of `Cc1ccc(S(=O)(=O)N(CC(=O)N(Cc2ccc(C3CCCCC3)cc2)c2ccc(C(=O)O)c(O)c2)Cc2cccc(F)c2)cc1`, the IC50 is reported as 9 µM. For `Cc1ccc(CN(CC(=O)N(Cc2ccc(C3CCCCC3)cc2)c2ccc(C(=O)O)c(O)c2)S(=O)(=O)c2ccc(C)cc2)cc1`, the IC50 was over 50 µM. With `Cc1ccc(S(=O)(=O)N(CC(=O)N(Cc2ccc(C3CCCCC3)cc2)c2ccc(C(=O)O)c(O)c2)Cc2ccc(OC(F)(F)F)cc2)cc1` the IC50 was 11.8 µM. `COC(=O)c1cccc(CN(CC(=O)N(Cc2ccc(C3CCCCC3)cc2)c2ccc(C(=O)O)c(O)c2)S(=O)(=O)c2c(F)c(F)c(F)c(F)c2F)c1` showed an IC50 of 30.8 µM.

Each compound was assayed on OCI-AML2 (assay: Cytotoxicity against human OCI-AML2 cells assessed as cell viability after 72 hrs by MTS assay). Conditions: OCI-AML2, 72 h.
Type: functional, cell-based
Method in brief: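 Cells were seeded at 1-3 x 10^4 per well into wells already holding compound or vehicle, in triplicate. Incubation was 72 h at 37 °C in 5% CO2. Viability was read by MTS colorimetry relative to DMSO control, and EC50 was fitted to a standard dose-response curve where applicable.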
For `CN(CC(=O)N(Cc1ccc(C2CCCCC2)cc1)c1ccc(C(=O)O)c(O)c1)S(=O)(=O)c1c(F)c(F)c(F)c(F)c1F`, the IC50 was 10 µM.
